The sample as a whole holds a higher share of hits than the screen did.
YB-1 expr inh: YB-1 expression inhibition; actives 0.37% (n = 30,000); U2OS, qRT-PCR YB-1 vs CDIP delta delta Cp, 16 h; stronger effect = higher value; zero = DMSO, each unit about twofold; delta delta Cp (YB-1 minus CDIP) (test concentration not listed); AID 434959;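 active = delta delta Cp rounded down to an integer at or above 3, about 3 SD of DMSO wells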;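 note: higher means less YB-1 transcript or more CDIP transcript relative to DMSO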
T cruzi HTS: intracellular Trypanosoma cruzi inhibition | intracellular Trypanosoma cruzi in host cells, plate reader | activity score (inhibition), % at 5.01 µM | actives 4.9% (n = 22,000); in the data active = activity score above about 55%;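 note: parasites and compound incubated about four days before reading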
INS-1E rescue: INS-1E beta cell protection from cytokine death; protection from cytokine-induced ATP loss, % at 10 µM; INS-1E cytokine-induced death, ATP luminescence, 48 h; normalised: neutral wells 0, positive control 100; AID 488910; actives 0.1% (n = 20,000);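 active = mean replicate protection from cytokine-induced ATP loss at least 50% and at least 75% of replicates each reaching 50%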
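Material: INS-1E rat cells; Quantity: 8000 cells/well; Buffer or medium: phenol-red-free RPMI with 5% fetal bovine serum; Probe or stimulus: cytokine cocktail of IFN-γ, TNF-α and IL-1β; Compound dosing: single test concentration per compound, delivered by pin transfer; Incubation: 48 h co-treatment, 10 min post-lysis read; Signal: CellTiter-Glo luminescence.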
Numbers stand for hits; i = inactive; nt = no result given.

SMILES | YB-1 expr inh | T cruzi HTS | INS-1E rescue
C[C@H](CO)N1C[C@H](C)[C@@H](CN(C)C(=O)Nc2ccccc2)Oc2c(NC(=O)Nc3cccc4ccccc34)cccc2C1=O | i | 67.6 | i
Cc1ccc(S(=O)(=O)N(C)C[C@H]2OCCCC[C@@H](C)Oc3ccc(NS(=O)(=O)c4ccc(Cl)cc4)cc3C(=O)N([C@H](C)CO)C[C@@H]2C)cc1 | i | 64 | i
CC1OC(=O)CC2C(C(=O)O)=CC3CC(C)(C)CC312 (centres undefined) | i | nt | nt
C[C@@H]1[C@H]2[C@H](OC3O[C@H](CO)[C@@H](O)[C@H](O)[C@H]3O)OC=C(C(=O)O)[C@H]2C[C@@H]1O (some centres undefined) | i | nt | nt
C[C@@H]1CCCCO[C@H](CN(C)S(=O)(=O)c2ccc(Cl)cc2)[C@@H](C)CN([C@H](C)CO)C(=O)c2cc(NS(=O)(=O)c3ccc(Cl)cc3)ccc2O1 | i | i | i
COC(=O)[C@]1(CO)N=C(c2ccc(OCCCO)cc2)O[C@@H]1c1ccccc1N=[N+]=[N-] | i | nt | nt
COc1ccc(NC(=O)Nc2cccc3c2O[C@H](CN(C)C(=O)Nc2c(C)noc2C)[C@H](C)CN([C@H](C)CO)C3=O)cc1 | 5.89 | i | i
CSc1nc2cc(C)nn2c(-c2ccco2)c1C#N | i | nt | nt
CCCC(O)C#Cc1cnc2c(c1)C(=O)N([C@H](C)CO)C[C@H](C)[C@H](CN(C)S(=O)(=O)c1cccc(OC)c1)O2 (some centres undefined) | i | i | nt
[N-]=[N+]=NCc1ccccc1C[C@@]1(C(=O)NCC(O)CO)N=C(c2ccc(OCCCO)cc2)O[C@@H]1c1ccccc1 (some centres undefined) | 9.1 | nt | nt
C[C@H]1CN([C@@H](C)CO)C(=O)Cc2cc(NC(=O)Nc3ccc4c(c3)OCO4)ccc2O[C@H]1CN(C)Cc1ccc(C(F)(F)F)cc1 | i | 67.7 | i
C[C@@H]1CN([C@H](C)CO)C(=O)c2cc(NC(=O)C3CCCCC3)ccc2O[C@H]1CN(C)Cc1ccc2c(c1)OCO2 | i | i | i
COc1ccc(CN(C)C[C@@H]2Oc3c(NS(=O)(=O)c4c(C)noc4C)cccc3C(=O)N([C@H](C)CO)C[C@@H]2C)cc1 | i | i | i
C[C@@H]1CN([C@@H](C)CO)C(=O)Cc2cc(NS(=O)(=O)c3cn(C)cn3)ccc2O[C@@H]1CN(C)Cc1ccc(Cl)c(Cl)c1 | i | i | i
Cc1noc(C)c1NC(=O)Nc1ccc2c(c1)C(=O)N([C@@H](C)CO)C[C@@H](C)[C@@H](CN(C)C(=O)Nc1ccccc1)O2 | i | i | i
C[C@@H]1CN([C@H](C)CO)C(=O)Cc2cc(NS(=O)(=O)c3ccccc3)ccc2O[C@@H]1CN(C)Cc1ccc(C(F)(F)F)cc1 | i | 59 | i
CC(C)OC(=O)Nc1cc(Cl)cc(Cl)c1 | i | nt | nt
C[C@@H]1CN([C@H](C)CO)C(=O)c2cccc(NC(=O)Nc3ccc(F)cc3)c2O[C@H]1CN(C)Cc1ccc(C(F)(F)F)cc1 | i | i | i
C[C@H](CO)N1C[C@H](C)[C@H](CN(C)C)Oc2c(NC(=O)Nc3ccc(C(F)(F)F)cc3)cccc2C1=O | i | 81.0 | i
C[C@H]1CN([C@@H](C)CO)C(=O)c2cccc(NC(=O)C3CC3)c2O[C@H]1CN(C)C(=O)Nc1ccc2c(c1)OCO2 | i | i | i
C=CC1(C)OCO/C1=C\C[N+](C)(C)C (centres undefined) | i | nt | nt
COc1ccc(S(=O)(=O)Nc2ccc3c(c2)CC(=O)N([C@H](C)CO)C[C@@H](C)[C@@H](CN(C)S(=O)(=O)c2ccc(C)cc2)O3)cc1 | i | 61 | i
COc1ccc(NC(=O)Nc2cccc3c2O[C@@H](CN(C)C(=O)Nc2ccc(OC)cc2)[C@H](C)CN([C@H](C)CO)C3=O)cc1 | i | i | i
C[C@H](CO)N1C[C@H](C)[C@H](CN(C)Cc2ccc(C(F)(F)F)cc2)Oc2ccc(NC(=O)Nc3ccc4c(c3)OCO4)cc2CC1=O | i | 67.2 | i
CNC[C@H]1Oc2ccc(NC(=O)Cc3cn(C)c4ccccc34)cc2C(=O)N([C@@H](C)CO)C[C@H]1C | i | i | i
[N-]=[N+]=NCc1ccccc1C[C@]1(C(=O)NCC(O)CO)N=C(c2ccc(OCCCO)cc2)O[C@H]1c1ccccc1 (some centres undefined) | i | nt | nt
C[C@H](CO)N1C[C@H](C)[C@H](CN(C)S(=O)(=O)c2cccs2)Oc2ncc(C#Cc3cccc(F)c3)cc2C1=O | i | 71 | nt

Screens: PubChem, Broad Institute
